# bIAP inhibitor – blocks bovine intestinal alkaline phosphatase activity | purified bovine IAP, CDP-star luminescence, 30 min | inhibition, % at 20 µM | 190,000 tested, under 10 active;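 active means over 50% inhibition of intestinal alkaline phosphatase at 20 µM in the single-dose screen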
#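 System: Purified bovine intestinal alkaline phosphatase (IAP) enzyme | Input: IAP diluted 1/65,000,000 in the well | Also added: CDP-star chemiluminescent phosphatase substrate, 30 µM final | Dosing: 20 µM single dose | Times: Enzyme reaction for 30 min at room temperature | Detection: Luminescence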
# hIAP activ – increases human intestinal alkaline phosphatase activity; activation factor at 10 µM; P09923; purified human IAP, CDP-Star luminescence, 30 min; active compounds read high; 1 = vehicle-only enzyme, 0 = enzyme-free background; 330,000 tested, 0.16% active; AID 2524;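 active means activation factor of the enzyme at least 2-fold when tested at 20 µM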
# Target sequence (P09923 whole entry, looked up): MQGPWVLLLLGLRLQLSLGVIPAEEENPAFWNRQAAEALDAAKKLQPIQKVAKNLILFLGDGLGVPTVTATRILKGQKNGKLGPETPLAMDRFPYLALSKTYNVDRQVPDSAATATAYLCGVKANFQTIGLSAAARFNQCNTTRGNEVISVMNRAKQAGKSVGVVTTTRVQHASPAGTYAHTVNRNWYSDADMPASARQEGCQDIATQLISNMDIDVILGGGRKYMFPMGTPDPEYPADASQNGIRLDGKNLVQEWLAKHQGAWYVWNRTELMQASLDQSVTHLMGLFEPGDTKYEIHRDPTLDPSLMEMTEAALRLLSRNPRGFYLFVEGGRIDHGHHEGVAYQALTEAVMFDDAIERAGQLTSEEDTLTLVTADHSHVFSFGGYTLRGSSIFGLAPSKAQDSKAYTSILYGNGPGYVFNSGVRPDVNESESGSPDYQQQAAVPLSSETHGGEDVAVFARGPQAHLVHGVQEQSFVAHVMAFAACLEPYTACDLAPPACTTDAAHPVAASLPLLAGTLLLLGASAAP
# mIAP inh – mouse IAP inhibition | 330,000 tested, 0.2% active | AID 2806 | inhibition, % at 10 µM | purified mouse IAP, CDP-Star luminescence, 30 min;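 active means inhibition of at least 40% at 10 µM in the primary screen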;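 further: plate controls were DMSO with enzyme for no effect and no enzyme wells for full effect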
# hIAP inh – blocks human intestinal alkaline phosphatase; P09923; purified IAP, CDP-Star luminescence, 30 min; inhibition, % at 10 µM; 330,000 tested, 0.12% active; AID 2544;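 active means inhibition reaching a set limit with compound at 10 µM in the primary screen, cut at about 35% in these data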;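 further: plate controls were DMSO wells with enzyme for no effect and no-enzyme buffer wells for full effect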
# mIAP act – mouse IAP activation; muIAP, CDP-Star luminescence, 30 min; active compounds read high; 1 = vehicle-only enzyme signal, 0 = enzyme-free wells; activation factor at 10 µM; 330,000 tested, 0.24% active; AID 2805;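 active means activation factor of at least 2 at 20 µM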
#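 Assay system: mouse IAP enzyme; reagent: chemiluminescent substrate CDP-Star; dosing: test compounds delivered from DMSO solution; schedule: 30 min at room temperature; measured by: luminescence from enzymatic CDP-Star hydrolysis; controls: DMSO-only wells and no-enzyme negative control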
# bIAP act – intestinal alkaline phosphatase (bovine) activation. activation factor at 20 µM. 200,000 tested, 0.17% active. purified bovine IAP, CDP-star luminescence, 30 min; active compounds read high; fold of DMSO-control signal, blank-subtracted. AID 1016;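 active means activation factor of 2 or more at 20 µM, a signal rise over negative controls twice the positive control's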
# Active calls of the source: *; i = inactive; . = no result shown. Sampled rows, rich in hits. Any-hit rate of the full collection: about 0.79%.
SMILES,bIAP inhibitor,hIAP activ,mIAP inh,hIAP inh,mIAP act,bIAP act
CCCC[n+]1ccn(-c2nc3c([N+](=O)[O-])cccc3n2C)c1,.,1.3,3,-27,0.97,.
CC(=O)NC(NC(=S)Nc1ccc(C)cc1C)C(Cl)(Cl)Cl (configuration not stated),.,0.99,-14,1,1.1,.
CCOC(=O)C1CCCN(C(=O)c2ccc(-c3ccc([N+](=O)[O-])cc3)o2)C1 (configuration not stated),.,1.2,0,-22,0.99,.
CC1CC(C)(C)NCCNC(C)CC(C)(C)NCCN1 (configuration not stated),-177,1,-18,-4,1.2,2.8*
CCOC(=O)c1ccc(S(=O)(=O)N2CCN(C3CC(=O)N(c4ccccc4C(F)(F)F)C3=O)CC2)cc1 (configuration not stated),.,1.1,11,-8,0.89,.
N#Cc1c(SCC(=O)Nc2ccc(C(F)(F)F)cc2)sc2c(O)cc(=O)[nH]c12,.,0.95,32,5,0.68,.
O=S(=O)(O)c1cc(O)ccc1O,.,1.2,26,-23,0.74,.
Cn1c(CN2CCCC2)nc2cc(NC(=O)Nc3ccccc3)ccc21,-131,0.99,-26,1,1.3,2.3*
Cc1cccc(NCc2nc3ccccc3n2Cc2ccccc2)c1,i,0.98,-9,2,1.1,9.5*
C[C@H](CO)N1C[C@H](C)[C@@H](CN(C)S(=O)(=O)c2ccc(F)cc2)Oc2ccc(NC(=O)Nc3ccccc3)cc2C1=O,.,0.96,-144,4,2.4*,.
CC(=O)c1ccc(-c2ccc(C(=O)Nc3nc(C)c(C(C)=O)s3)o2)cc1,.,0.95,3,5,0.97,.
CCOc1ccc(CCNC(=O)c2ccc3c(c2)NC(=O)C2CCCN32)cc1OCC (configuration not stated),.,0.92,-103,8,2*,.
C=C(C)COc1cc2oc(=O)c(CC(=O)N3C[C@H]4C[C@@H](C3)c3cccc(=O)n3C4)c(C)c2cc1Cl,.,1,11,0,0.89,.
Cc1cccc(NC(=O)Nc2ccc3c(c2)CCC3)c1,.,1.1,-188,-5,2.9*,.
CC(=O)Nc1ccc(S(=O)(=O)NCCC(=O)OCC(=O)NCc2ccccc2)cc1,.,0.89,7,11,0.93,.
C[C@H]1CN([C@@H](C)CO)C(=O)c2cc(NC(=O)C3CCCCC3)ccc2O[C@H]1CN(C)Cc1ccc(-c2ccccc2)cc1,.,1,-11,-2,1.1,.
COC(=O)c1ccccc1NC(=O)C12CCC(C)(C(=O)O1)C2(C)C (configuration not stated),-8,0.92,4,8,0.96,1.1
O=C(Nc1ccc(Cl)cc1)NC1(C(=O)NCCCN2CCOCC2)CCCCC1,-176,0.99,-8,0,1.1,2.8*
Cc1ccc(NC(=S)NC(C)CCc2ccccc2)cc1C (configuration not stated),5,0.98,-151,2,2.5*,1
C[C@@H](NC(=O)c1nc[nH]c1C(=O)N[C@H](C)c1ccccc1)c1ccccc1,.,1.2,2,-20,0.98,.
CCOC(=O)C(CC)Sc1nc2c(c(=O)[nH]c(=O)n2C)n1CCc1ccccc1 (configuration not stated),-183,1.2,18,-16,0.82,2.8*
CC(=O)Nc1ccc(S(=O)(=O)NCC(=O)NNC(=O)COc2ccccc2Cl)cc1,.,1.5,23,-50,0.77,.
CC(NC(=O)c1ccccc1F)c1nnc(SCC(=O)Nc2nnc(C3CC3)s2)n1C (configuration not stated),.,1,0,-1,1,.
O=C(Cc1coc2ccc3ccccc3c12)Nc1nccs1,2,1,-7,-4,1.1,1
CN(C)c1ccc(S(=O)(=O)NCC(=O)NCc2ccccc2)cc1[N+](=O)[O-],.,0.89,3,11,0.97,.
O=C(Nc1n[nH]c(C2CCCCC2)n1)C1CCCCC1,i,0.91,-133,9,2.3*,8.1*
C/C(N)=C(/C#N)C(=O)CSc1nnc(COc2ccccc2Cl)o1,-108,0.91,11,9,0.89,2.1*
CCOC(=O)c1c(C)n(-c2ccc(C)cc2)c2ccc(OCC(O)CNCCCO)cc12 (configuration not stated),-99,1,0,-2,1,2*
c1ccc2c3c([nH]c2c1)C(C1CCCCC1)N(Cc1ncc[nH]1)CC3 (configuration not stated),-109,1.1,-24,-10,1.2,2.1*
C#CCOCCOCCOCCNc1nc(N2CCN(C(=O)CCCCCCCCCCNC(=O)[C@@H](CCSC)n3cc(CCO)nn3)CC2)nc(N2CCN(C(=O)CCCCCCCCCCNC(=O)[C@@H]([C@H](C)O)n3cc(C)nn3)CC2)n1,.,1.2,-55,-22,1.6,.

# Screening data: PubChem BioAssay, Sanford-Burnham Center for Chemical Genomics
